Test [1] has as its target T1, Peroxisome proliferator-activated receptor delta (Homo sapiens, UniProt Q03181).
T1 sequence (Q03181 whole entry): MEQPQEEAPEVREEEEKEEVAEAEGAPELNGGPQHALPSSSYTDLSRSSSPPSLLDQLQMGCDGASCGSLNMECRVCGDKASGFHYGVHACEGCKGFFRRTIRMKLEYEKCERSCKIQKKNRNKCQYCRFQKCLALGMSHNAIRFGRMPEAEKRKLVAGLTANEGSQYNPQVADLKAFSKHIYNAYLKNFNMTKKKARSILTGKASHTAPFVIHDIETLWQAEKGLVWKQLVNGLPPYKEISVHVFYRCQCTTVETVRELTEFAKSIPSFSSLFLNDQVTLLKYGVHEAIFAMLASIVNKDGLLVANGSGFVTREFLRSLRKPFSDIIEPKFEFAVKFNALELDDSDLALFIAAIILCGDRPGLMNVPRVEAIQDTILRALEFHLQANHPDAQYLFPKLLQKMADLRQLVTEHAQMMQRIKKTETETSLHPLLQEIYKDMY
Briefly: Agonist activity on Gal4 chimeric human Peroxisome proliferator activated receptor delta expressed in CHO-K1 cells. Format: functional, cell-based.

For test [2], the system named is Rattus norvegicus. Briefly: In vivo percent reduction on total cholesterol of the rat at 30 mg/kg after 5 days. The format is functional. Summed up: (§1)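 Male Sprague-Dawley rats, 11 weeks old, fed standard chow and water ad libitum. Drug or vehicle suspended in 0.5% w/v arabic gum and given orally once daily at 0.3, 3 or 30 mg/kg; duration is 4 days in the methods and 5 days in the table. Plasma taken in the fed state. TG, FFA and total cholesterol measured enzymatically. HDL obtained by precipitation; LDL+VLDL = total minus HDL cholesterol. Values are mean percent reduction, N = 5 or 6.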

Test [3] relates to Rattus norvegicus. Briefly: In vivo percent reduction on LDL+VLDL of the rat at 30 mg/kg after 5 days. The format is functional. The method, boiled down: as §1
The test system of test [4] is Rattus norvegicus. In words: In vivo percent reduction on FFA of the rat at 30 mg/kg after 5 days. The format is functional. Summed up: as §1
Test [5] deals with Rattus norvegicus. In words: In vivo percent reduction on TG of the rat at 30 mg/kg after 5 days. Format: functional. The method, boiled down: as §1
Test [6] concerns the target T2, Peroxisome proliferator-activated receptor gamma (Homo sapiens) (UniProt P37231).
T2 sequence (whole entry): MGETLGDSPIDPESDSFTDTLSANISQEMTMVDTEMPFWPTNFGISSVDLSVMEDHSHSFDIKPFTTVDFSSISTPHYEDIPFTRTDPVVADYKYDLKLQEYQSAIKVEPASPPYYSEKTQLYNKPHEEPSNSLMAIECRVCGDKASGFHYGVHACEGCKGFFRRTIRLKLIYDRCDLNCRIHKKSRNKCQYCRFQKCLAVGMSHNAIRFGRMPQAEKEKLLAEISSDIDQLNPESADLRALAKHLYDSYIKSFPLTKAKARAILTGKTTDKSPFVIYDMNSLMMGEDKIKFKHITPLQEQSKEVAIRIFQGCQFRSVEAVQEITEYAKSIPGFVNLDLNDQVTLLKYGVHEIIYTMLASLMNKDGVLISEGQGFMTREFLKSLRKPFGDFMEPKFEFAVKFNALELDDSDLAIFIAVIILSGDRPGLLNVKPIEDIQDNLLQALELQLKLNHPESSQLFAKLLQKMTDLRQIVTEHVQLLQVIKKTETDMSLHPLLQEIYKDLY
Briefly: In vitro effective concentration for agonist activity on human Peroxisome proliferator activated receptor gamma-Gal4 chimeric receptor in transfected CHO-K1 cells at 10 uM. The format is functional, cell-based.

The target of test [7] is T3, Peroxisome proliferator-activated receptor alpha (Homo sapiens) (UniProt Q07869).
T3 sequence (whole entry): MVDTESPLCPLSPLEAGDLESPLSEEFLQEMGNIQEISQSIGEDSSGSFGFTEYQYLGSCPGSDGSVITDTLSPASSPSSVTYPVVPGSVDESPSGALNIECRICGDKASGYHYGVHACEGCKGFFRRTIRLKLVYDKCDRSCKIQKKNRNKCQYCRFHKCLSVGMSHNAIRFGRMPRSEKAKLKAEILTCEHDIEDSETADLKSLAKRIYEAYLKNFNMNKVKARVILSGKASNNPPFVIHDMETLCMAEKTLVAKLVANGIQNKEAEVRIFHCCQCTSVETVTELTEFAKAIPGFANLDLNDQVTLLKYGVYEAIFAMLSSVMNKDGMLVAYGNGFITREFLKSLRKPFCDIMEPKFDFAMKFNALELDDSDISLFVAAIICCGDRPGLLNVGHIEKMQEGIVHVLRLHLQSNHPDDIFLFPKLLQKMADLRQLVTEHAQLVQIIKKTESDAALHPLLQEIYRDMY
Briefly: Agonist activity on Gal4 chimeric human Peroxisome proliferator activated receptor alpha expressed in CHO-K1 cells. The format is functional, cell-based. Summed up:
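GAL4–human PPAR LBD chimera, reporter assay in CHO-K1 cells. Cells seeded at 5 × 10⁴/well in Ham's F12 with 10% FCS for 24 h at 37 °C. Cotransfected for 2 h (lipofectamine) per well with 40 ng GAL4/PPAR LBD, 400 ng pFR-Luc and 5 ng pRL-TK. Compounds applied for 20 h at 37 °C, then luciferase read from cell lysates. EC50 is 50% of maximal reporter activity, from curve fit, n = 3.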

Test [8] addresses T4, Peroxisome proliferator-activated receptor delta (Homo sapiens) (UniProt Q03181).
T4 sequence (whole entry): T1 sequence (Q03181 whole entry)
In words: In vitro In vitro effective concentration for agonist activity on human Peroxisome proliferator activated receptor delta-GAL4 chimeric receptor in transfected CHO-K1 cells at 10 uM; inactive. Format: functional, cell-based.

The test system of test [9] is Rattus norvegicus. In words: In vivo percent reduction on TG of the normal rat at 30 mg/kg. Format: functional. The method, boiled down: as §1
Test [10] deals with Rattus norvegicus. Briefly: In vivo percent reduction on TG of the normal rat at 0.3 mg/kg. Format: functional. Summed up: as §1
In test [11] the test system is Rattus norvegicus. In words: In vivo percent reduction on LDL+VLDL of the normal rat at 30 mg/kg. Format: functional. The method, boiled down:
as §1

For test [12], the system named is Rattus norvegicus. In words: In vivo percent reduction on TG of the normal rat at 3 mg/kg. The format is functional. Summed up:
as §1

Test [13] deals with Rattus norvegicus. Briefly: In vivo percent reduction on FFA of the normal rat at 0.3 mg/kg. Format: functional. Summed up:
as §1

Test [14] deals with Rattus norvegicus. In words: In vivo percent reduction on total cholesterol of the normal rat at 30 mg/kg. The format is functional. Summed up: as §1
Test [15] deals with Rattus norvegicus. In words: In vivo percent reduction on FFA of the rat at 0.3 mg/kg after 5 days. The format is functional. Summed up:
as §1

For test [16], the system named is Rattus norvegicus. In words: In vivo percent reduction on total cholesterol of the rat at 0.3 mg/kg after 5 days. The format is functional. Summed up: as §1
In test [17] the test system is Rattus norvegicus. Briefly: In vivo percent reduction on LDL+VLDL of the normal rat at 0.3 mg/kg. Format: functional. Summed up:
as §1

Test [18] deals with Rattus norvegicus. In words: In vivo percent reduction on FFA of the rat at 3 mg/kg after 5 days. The format is functional. The method, boiled down: as §1
Test [19] deals with Rattus norvegicus. In words: In vivo percent reduction on LDL+VLDL of the normal rat at 3 mg/kg. The format is functional. Summed up: as §1
The test system of test [20] is Rattus norvegicus. In words: In vivo percent reduction on LDL+VLDL of the rat at 3 mg/kg after 5 days. The format is functional. The method, boiled down: as §1
Test [21] has as its system Rattus norvegicus. Briefly: In vivo percent reduction on TG of the rat at 3 mg/kg after 5 days. Format: functional. The method, boiled down: as §1
The test system of test [22] is Rattus norvegicus. Briefly: In vivo percent reduction on total cholesterol of the normal rat at 3 mg/kg. The format is functional. The method, boiled down: as §1
In test [23] the test system is Rattus norvegicus. In words: In vivo percent reduction on total cholesterol of the normal rat at 0.3 mg/kg. The format is functional. Summed up: as §1
Test [24] relates to Rattus norvegicus. Briefly: In vivo percent reduction on FFA of the normal rat at 3 mg/kg. The format is functional. The method, boiled down: as §1
Test [25] deals with Rattus norvegicus. In words: In vivo percent reduction on LDL+VLDL of the rat at 0.3 mg/kg after 5 days. Format: functional. Summed up: as §1
For test [26], the system named is Rattus norvegicus. In words: In vivo percent reduction on TG of the rat at 0.3 mg/kg after 5 days. Format: functional. Summed up:
as §1

For test [27], the system named is Rattus norvegicus. In words: In vivo percent reduction on total cholesterol of the rat at 3 mg/kg after 5 days. The format is functional. The method, boiled down: as §1
Test [28] has as its system Rattus norvegicus. Briefly: In vivo percent reduction on FFA of the normal rat at 30 mg/kg. Format: functional. The method, boiled down:
as §1

Test [29] addresses T4, Peroxisome proliferator-activated receptor delta (Homo sapiens). Briefly: In vitro effective concentration for agonist activity on human Peroxisome proliferator activated receptor delta-GAL4 chimeric receptor in transfected CHO-K1 cells at 10 uM; inactive.

The source made the active and inactive calls. The rule behind the calls is not given here.

As for `CC(C)(Oc1ccc(CCNC(=O)c2ccc(Cl)cc2)cc1)C(=O)O` [BEZAFIBRATE], the EC50 in [1] was over 143 µM. In addition, the Reduction turned out to be 27% in the test with Rattus norvegicus [2], 22% in the test on Rattus norvegicus [3], 46% in the test with Rattus norvegicus [4] and 41% with Rattus norvegicus [5].

With `COc1ccc(CC(=O)O)cc1C(=O)NCc1ccc(C(F)(F)F)cc1`, the IA entry in test [6], in test [7] and in test [8] was “inactive” each time.

Turning to `CC[C@@H](Cc1ccc(OC)c(C(=O)NCc2ccc(C(F)(F)F)cc2)c1)C(=O)O`, the Reduction is on record as 33% in the test on Rattus norvegicus [9]; -1% with Rattus norvegicus [10]; 58% with Rattus norvegicus [11]; 35% with Rattus norvegicus [2]; 26% in the test on Rattus norvegicus [12]; 11% in the test with Rattus norvegicus [13]. Besides, the Reduction with Rattus norvegicus [14] worked out at 32%; in the test with Rattus norvegicus [15], 12%; in the test with Rattus norvegicus [16], 22%; with Rattus norvegicus [17], 46%; with Rattus norvegicus [18] it was 28%; in the test with Rattus norvegicus [19], 56%. Further, the Reduction in the test with Rattus norvegicus [20] stood at 58%; with Rattus norvegicus [21] it was 25%; in the test on Rattus norvegicus [3], 60%; in the test on Rattus norvegicus [22], 26%; in the test on Rattus norvegicus [23], 19%; in the test on Rattus norvegicus [24], 27%. The Reduction in the test with Rattus norvegicus [4] is reported as 69%; with Rattus norvegicus [25], 29%; with Rattus norvegicus [26], 15%; in the test with Rattus norvegicus [27], 29%; with Rattus norvegicus [28] it was 72%; in the test with Rattus norvegicus [5] it was 56%.

As for `COc1ccc(CC2SC(=O)NC2=O)cc1C(=O)NCc1ccc(C(F)(F)F)cc1` (stereo not drawn), the IA result in test [29] was “inactive”.

As usually defined, the EC50 is the concentration at which the effect is half-maximal.

The values above are taken from ChEMBL document CHEMBL1145047, “Design, synthesis, and evaluation of substituted phenylpropanoic acid derivatives as human peroxisome proliferator activated receptor activators. Discovery of potent and human peroxisome proliferator activated receptor alpha subtype-selective activators” (J Med Chem, 2003).
